# Test results as given in ChEMBL document CHEMBL1811814, “Synthesis and evaluation of indole, pyrazole, chromone and pyrimidine based conjugates for tumor growth inhibitory activities--development of highly efficacious cytotoxic agents” (Eur J Med Chem, 2010).
# Legend:
# Type in all cases: functional
# NCI-H226 = assay: Growth inhibition of human NCI-H226 cells
# U-251 = assay: Growth inhibition of human U251 cells
# OVCAR-8 = assay: Growth inhibition of human OVCAR8 cells assessed tumor cell growth at 10^-5 M; design: scale not given: the % may be the effect or the level left
# Procedure, shortened: (§1)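 NCI 60-human-tumor-cell-line panel screen. Each compound was tested at a single concentration of 10^-5 M, and percent growth of tumor cells was recorded for each cell line. Growth inhibition was expressed from these percent-growth values.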
# EKVX = assay: Growth inhibition of human EKVX cells
# MCF7 = assay: Growth inhibition of human MCF7 cells assessed tumor cell growth at 10^-5 M; design: scale not given: the % may be the effect or the level left; procedure, shortened: as §1
# MDA-MB-435 = assay: Growth inhibition of human MDA-MB-435 cells
# KM12 [1] = assay: Growth inhibition of human KM12 cells assessed tumor cell growth at 10^-5 M; design: scale not given: the % may be the effect or the level left; procedure, shortened: as §1
# PC-3 = assay: Growth inhibition of human PC3 cells assessed tumor cell growth at 10^-5 M; design: scale not given: the % may be the effect or the level left; procedure, shortened: as §1
# Malme-3M = assay: Growth inhibition of human MALME-3M cells
# SN12C = assay: Growth inhibition of human SN12C cells
# ACHN = assay: Growth inhibition of human ACHN cells
# HOP-62 = assay: Growth inhibition of human HOP62 cells assessed tumor cell growth at 10^-5 M; design: scale not given: the % may be the effect or the level left; procedure, shortened: as §1
# COLO 205 = assay: Growth inhibition of human COLO205 cells assessed tumor cell growth at 10^-5 M; design: scale not given: the % may be the effect or the level left; procedure, shortened: as §1
# [2] = Growth inhibition of human RPMI8266 cells
# NCI-H23 [3] = assay: Growth inhibition of human NCI-H23 cells
# KM12 [4] = assay: Growth inhibition of human KM12 cells
# T47D [5] = assay: Growth inhibition of human T47D cells
# MDA-MB-468 = assay: Growth inhibition of human MDA-MB-468 cells assessed tumor cell growth at 10^-5 M; design: scale not given: the % may be the effect or the level left; procedure, shortened: as §1
# T47D [6] = assay: Growth inhibition of human T47D cells assessed tumor cell growth at 10^-5 M; design: scale not given: the % may be the effect or the level left
# Procedure, shortened: (§2)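 Single-dose screen at 10^-5 M across the 60 human tumor cell line panel, run to NCI standards. The value is the percent growth of each cell line in the presence of compound. Compounds active at this dose moved on to five-concentration testing (10^-4 to 10^-8 M).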
# A498 = assay: Growth inhibition of human A498 cells
# HOP-92 = assay: Growth inhibition of human HOP92 cells assessed tumor cell growth at 10^-5 M; design: scale not given: the % may be the effect or the level left; procedure, shortened: as §1
# SNB-19 = assay: Growth inhibition of human SNB19 cells
# HL-60(TB) = assay: Growth inhibition of human HL-60(TB) cells
# SF-268 = assay: Growth inhibition of human SF268 cells assessed tumor cell growth at 10^-5 M; design: scale not given: the % may be the effect or the level left; procedure, shortened: as §1
# K562 [7] = assay: Growth inhibition of human K562 cells assessed tumor cell growth at 10^-5 M; design: scale not given: the % may be the effect or the level left; procedure, shortened: as §1
# SW-620 [8] = assay: Growth inhibition of human SW620 cells
# A549 = assay: Growth inhibition of human A549 cells assessed tumor cell growth at 10^-5 M; design: scale not given: the % may be the effect or the level left; procedure, shortened: as §1
# UACC-62 [9] = assay: Growth inhibition of human UACC62 cells assessed tumor cell growth at 10^-5 M; design: scale not given: the % may be the effect or the level left; procedure, shortened: as §2
# LOX IMVI [10] = assay: Growth inhibition of human LOXIMVI cells
# SK-OV-3 = assay: Growth inhibition of human SKOV3 cells
# RXF 393 = assay: Growth inhibition of human RXF393 cells
# NCI-H460 [11] = assay: Growth inhibition of human NCI-H460 cells
# TK-10 = assay: Growth inhibition of human TK10 cells assessed tumor cell growth at 10^-5 M; design: scale not given: the % may be the effect or the level left; procedure, shortened: as §2
# HCT-15 = assay: Growth inhibition of human HCT15 cells
# HCT-116 [12] = assay: Growth inhibition of human HCT116 cells assessed tumor cell growth at 10^-5 M; design: scale not given: the % may be the effect or the level left; procedure, shortened: as §1
# SR = assay: Growth inhibition of human SR cells
# UACC-62 [13] = assay: Growth inhibition of human UACC62 cells
# UACC-257 = assay: Growth inhibition of human UACC257 cells
# OVCAR-4 = assay: Growth inhibition of human OVCAR4 cells assessed tumor cell growth at 10^-5 M; design: scale not given: the % may be the effect or the level left; procedure, shortened: as §1
# NCI-H460 [14] = assay: Growth inhibition of human NCI-H460 cells assessed tumor cell growth at 10^-5 M; design: scale not given: the % may be the effect or the level left; procedure, shortened: as §1
# NCI-H322M [15] = assay: Growth inhibition of human NCI-H322M cells
# HCT-116 [16] = assay: Growth inhibition of human HCT116 cells
# K562 [17] = assay: Growth inhibition of human K562 cells
# SK-MEL-2 = assay: Growth inhibition of human SK-MEL-2 cells assessed tumor cell growth at 10^-5 M; design: scale not given: the % may be the effect or the level left; procedure, shortened: as §1
# SW-620 [18] = assay: Growth inhibition of human SW620 cells assessed tumor cell growth at 10^-5 M; design: scale not given: the % may be the effect or the level left; procedure, shortened: as §2
# SK-MEL-28 = assay: Growth inhibition of human SK-MEL-28 cells assessed tumor cell growth at 10^-5 M; design: scale not given: the % may be the effect or the level left; procedure, shortened: as §1
# NCI-H322M [19] = assay: Growth inhibition of human NCI-H322M cells assessed tumor cell growth at 10^-5 M; design: scale not given: the % may be the effect or the level left; procedure, shortened: as §1
# OVCAR-3 = assay: Growth inhibition of human OVCAR3 cells assessed tumor cell growth at 10^-5 M; design: scale not given: the % may be the effect or the level left; procedure, shortened: as §1
# SF-539 = assay: Growth inhibition of human SF539 cells assessed tumor cell growth at 10^-5 M; design: scale not given: the % may be the effect or the level left; procedure, shortened: as §1
# LOX IMVI [20] = assay: Growth inhibition of human LOXIMVI cells assessed tumor cell growth at 10^-5 M; design: scale not given: the % may be the effect or the level left; procedure, shortened: as §1
# IGROV-1 = assay: Growth inhibition of human IGROV1 cells assessed tumor cell growth at 10^-5 M; design: scale not given: the % may be the effect or the level left; procedure, shortened: as §1
# NCI-H23 [21] = assay: Growth inhibition of human NCI-H23 cells assessed tumor cell growth at 10^-5 M; design: scale not given: the % may be the effect or the level left; procedure, shortened: as §1
# [22] = read-out: LC50 (the source's name)
smiles,measurement,setting,value
O=C1Nc2ccccc2/C1=C/c1cn(C(=O)c2c(Cl)cccc2Cl)c2ccccc12,GI50,NCI-H226,7.4 µM
same,CC50,NCI-H226; [22],83.1 µM
same,GI50,U-251,3.4 µM
same,CC50,U-251; [22],54.9 µM
same,Activity,OVCAR-8,52.3%
same,GI50,EKVX,2.8 µM
same,CC50,EKVX; [22],> 100 µM
same,Activity,MCF7,22.9%
same,GI50,MDA-MB-435,2.2 µM
same,CC50,MDA-MB-435; [22],51.2 µM
same,Activity,KM12 [1],54.7%
same,Activity,PC-3,41.7%
same,GI50,Malme-3M,2.6 µM
same,CC50,Malme-3M; [22],58.8 µM
same,GI50,SN12C,3.9 µM
same,CC50,SN12C; [22],70.7 µM
same,GI50,ACHN,3.1 µM
same,CC50,ACHN; [22],> 100 µM
same,Activity,HOP-62,88.7%
same,Activity,COLO 205,41.7%
same,GI50,[2],3.4 µM
same,CC50,[2]; [22],> 100 µM
same,GI50,NCI-H23 [3],4.1 µM
same,LC50 (concentration killing 50% of cells),NCI-H23 [3],50.1 µM
same,GI50,KM12 [4],1.8 µM
same,CC50,KM12 [4]; [22],8.9 µM
same,GI50,T47D [5],4.1 µM
same,CC50,T47D [5]; [22],> 100 µM
same,Activity,MDA-MB-468,32.6%
same,Activity,T47D [6],47.7%
same,GI50,A498,1.2 µM
same,CC50,A498; [22],21.8 µM
same,Activity,HOP-92,49%
same,GI50,SNB-19,7.2 µM
same,CC50,SNB-19; [22],> 100 µM
same,GI50,HL-60(TB),2.4 µM
same,CC50,HL-60(TB); [22],> 100 µM
same,Activity,SF-268,56.5%
same,Activity,K562 [7],45.6%
same,GI50,SW-620 [8],2.9 µM
same,CC50,SW-620 [8]; [22],52.4 µM
same,Activity,A549,36.7%
same,Activity,UACC-62 [9],36.7%
same,GI50,LOX IMVI [10],1.6 µM
same,CC50,LOX IMVI [10]; [22],6.6 µM
same,GI50,SK-OV-3,8.3 µM
same,CC50,SK-OV-3; [22],> 100 µM
same,GI50,RXF 393,4.1 µM
same,CC50,RXF 393; [22],43.6 µM
same,GI50,NCI-H460 [11],1.9 µM
same,CC50,NCI-H460 [11]; [22],7.9 µM
same,Activity,TK-10,90.7%
same,GI50,HCT-15,3.4 µM
same,CC50,HCT-15; [22],> 100 µM
same,Activity,HCT-116 [12],26%
same,GI50,SR,2.2 µM
same,CC50,SR; [22],> 100 µM
same,GI50,UACC-62 [13],4.9 µM
same,CC50,UACC-62 [13]; [22],61.6 µM
same,GI50,UACC-257,5 µM
same,CC50,UACC-257; [22],95.4 µM
same,Activity,OVCAR-4,50.3%
same,Activity,NCI-H460 [14],71.1%
same,GI50,NCI-H322M [15],2.9 µM
same,CC50,NCI-H322M [15]; [22],> 100 µM
same,GI50,HCT-116 [16],1.6 µM
same,CC50,HCT-116 [16]; [22],6.9 µM
same,GI50,K562 [17],3.1 µM
same,CC50,K562 [17]; [22],> 100 µM
same,Activity,SK-MEL-2,39.9%
same,Activity,SW-620 [18],45.4%
same,Activity,SK-MEL-28,81.4%
same,Activity,NCI-H322M [19],90.3%
same,Activity,OVCAR-3,43%
same,Activity,SF-539,67.4%
same,Activity,LOX IMVI [20],48.4%
same,Activity,IGROV-1,25.7%
same,Activity,NCI-H23 [21],56.9%
